KCNQ1 act: human KCNQ1 channel potentiation or activation; B-score at 10 µM; 310,000 compounds, 0.35% hits; CHO-K1 KCNQ1, thallium flux FluxOR fluorescence; stronger effect = higher value; AID 2648; P51787;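 active = fluorescence ratio B-score, a plate-corrected score, at least three library SD, with initial intensity B-score within 5 SD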
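System: CHO-K1 cells stably expressing KCNQ1 / Medium: assay buffer for compound exposure, DMSO matched across wells / Reagent: thallium- and potassium-containing depolarizing buffer / Compound: one concentration, matched DMSO / Incubation: 20 min compound pretreatment at room temperature / Measured by: kinetic FluxOR fluorescence, 10 s baseline plus 110 s post-stimulus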
KCNK9 block: inhibitors of human KCNK9 two-pore domain potassium channel; AID 488922; HEK293 KCNK9, FluxOR thallium flux fluorescence; stronger effect = lower value; 310,000 compounds, 1.2% hits; B-score at 10 µM; Q9NPC2;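 active = ratio B-score over 3 SD below the library mean, with starting fluorescence within 5 SD of its mean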;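 note: negative B-score means less thallium flux so channel inhibition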
KCNQ1 block: inhibitors of human KCNQ1 potassium channel; AID 2642; 310,000 compounds, 1.3% hits; CHO-K1 KCNQ1, FluxOR thallium flux fluorescence; stronger effect = higher value; B-score at 10 µM; P51787;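 active = compounds whose thallium flux B-score, printed positive for inhibition, exceeds three library SD while starting fluorescence stays within three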;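 note: channel opened by potassium depolarization with thallium stimulus after 20 min compound exposure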
Kir21 inh: inhibitors of mouse Kir2.1 inward-rectifier potassium channel. P35561. HEK293-Kir2.1, FluxOR thallium flux fluorescence; stronger effect = lower value. B-score at 10 µM. 310,000 compounds, 0.85% hits;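 active = fluorescence ratio B-score at or below minus 3 SD of library scores, with starting-brightness B-score within 2 SD, cut at about -4.2 in these data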;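 note: channel flux triggered by added potassium and thallium sulfate stimulus; B-score of peak minus minimum fluorescence over baseline after thallium stimulus; more negative B-score means stronger Kir2.1 block with less thallium influx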
KCNK3 block: human KCNK3 channel inhibition, primary screen | O14649 | CHO-KCNK3 thallium flux, FluxOR fluorescence; stronger effect = lower value | B-score at 10 µM | 340,000 compounds, 0.84% hits | AID 602410;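 active = B-score under library mean minus 4 SD, starting fluorescence ratio at most library mean plus 5 SD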;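 note: more negative B-score means stronger inhibition of thallium flux through KCNK3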
Target sequence (O14649 whole entry, looked up): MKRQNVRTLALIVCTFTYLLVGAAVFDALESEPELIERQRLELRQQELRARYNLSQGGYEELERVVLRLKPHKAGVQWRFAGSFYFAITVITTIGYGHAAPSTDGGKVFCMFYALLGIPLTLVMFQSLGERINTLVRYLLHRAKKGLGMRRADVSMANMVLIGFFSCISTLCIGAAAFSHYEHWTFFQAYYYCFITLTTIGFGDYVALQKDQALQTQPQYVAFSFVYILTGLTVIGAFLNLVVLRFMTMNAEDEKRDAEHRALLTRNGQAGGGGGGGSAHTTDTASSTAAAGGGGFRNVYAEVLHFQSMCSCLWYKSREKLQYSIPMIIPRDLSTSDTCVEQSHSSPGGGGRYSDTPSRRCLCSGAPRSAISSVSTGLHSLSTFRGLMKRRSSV
hERG protect: hERG (human) protection from proarrhythmic block; CHO-hERG, FluxOR thallium flux, dofetilide IC70 present; activation (rescue from dofetilide block), less the hit threshold, % at 10 µM; 310,000 compounds, 0.51% hits;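 active = activation above the mean of controls blocked by dofetilide plus 5 SD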;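 note: thallium influx through hERG after potassium depolarization seen as dye fluorescence rise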
The depositor's hits bear a star; i = inactive; . = no result shown. Sampled rows, rich in hits. Any-hit rate of the full collection: about 3.8%.

SMILES	KCNQ1 act	KCNK9 block	KCNQ1 block	Kir21 inh	KCNK3 block	hERG protect
O=C(CSc1nc2ccccc2c(=O)n1CCCC(=O)N1CCCC1)NCc1ccco1	i	i	i	0.51	i	-11
COc1ccc(/C=C/C(=O)N2c3ccccc3Sc3ccc(C(F)(F)F)cc32)cc1	i	-7.3*	i	0.27	i	-11
CC(C)Nc1nc(Oc2cccc(Cl)c2Cl)cc(C(F)(F)F)n1	i	i	i	0.45	i	-16
CCOCCCNC(=S)N1CCCN(c2nc3c(C)c(C)ccc3cc2C#N)CC1	i	i	i	-2.6	i	-13
COC(=O)c1[nH]c2ccc(Br)cc2c1NC(=O)CN1CCCc2ccccc21	i	i	6*	-0.46	i	-3
Cc1ccccc1OCCC(=O)OCC(=O)Nc1cc(S(=O)(=O)N2CCOCC2)ccc1Cl	i	i	i	-1.7	i	-7
Cc1ccccc1C(=O)c1cccn1CC(=O)NCCCN1CCCCC1	i	i	i	0.2	i	-4
O=S(=O)(c1ccc(Cl)cc1)N1CCN(S(=O)(=O)N2CCCCCC2)CC1	i	i	i	0.97	i	-2
CNCCOc1ccccc1-c1ccccc1	i	i	i	-0.59	i	-2
O=S(=O)(/C(=C/c1ccc(C(F)(F)F)cc1)c1nc2ccccc2[nH]1)c1ccccc1	i	i	i	-7.6*	i	-19
Cc1nn(-c2cccc(Cl)c2)c(Cl)c1/C=N/NC(=O)c1cccnc1	i	-7.4*	i	1.3	i	-9
CC(CC(=O)Nc1ccc(Cl)c([N+](=O)[O-])c1)c1ccccc1 (stereo not drawn)	i	i	10*	-1.6	i	-16
Cc1ccc(C)c(C(=O)OCC(=O)Nc2cccc(S(=O)(=O)N3CCCCC3)c2)c1	.	.	.	.	-9.6*	.
CC1(c2ccc(OC(F)F)cc2)NC(=O)N(CC(=O)Nc2cccc(F)c2)C1=O (stereo not drawn)	i	i	i	-1.6	i	-3
Cc1ccc(C2=CSC3=NS(=O)(=O)CCN23)cc1	9*	i	i	-1.5	i	1
Cc1ccc(C2=CC(C)(c3ccc(C)cc3)Nc3nc(C(F)(F)F)nn32)cc1 (stereo not drawn)	i	-8*	i	0.13	i	-4
O=c1/c(=C/c2ccc(O)c([N+](=O)[O-])c2)sc2nc3ccccc3n12	.	.	.	.	i	.
Cc1noc(C)c1S(=O)(=O)N1CCCC(C(=O)c2cccc(OC(C)C)c2)C1 (stereo not drawn)	i	i	i	-1.8	i	-20
O=C(NC1CCN(Cc2ccccc2)CC1)c1cccc(Br)c1	i	i	i	-4.6*	i	-11
Cn1cccc1/C=N/n1c(-c2ccc(C(C)(C)C)cc2)n[nH]c1=S	i	-7.7*	i	-2	i	-4
O=C(Cc1ccccc1Cl)Nc1cccc(S(=O)(=O)N2CCCCCC2)c1	.	.	.	.	i	.
CN1/C(=C\C=[N+](C)c2ccccc2)C(C)(C)c2ccccc21	i	i	8*	-3.1	i	-18
Cn1c(O)c(N=Nc2ccccc2)c2ccccc21	i	i	i	1.6	i	1
NC1=NC(c2ccc(F)cc2)n2c(nc3ccccc32)N1 (stereo not drawn)	i	i	i	-1.6	i	-8
Cc1cc(NC(=O)CSc2ncnc3c2cnn3-c2ccccc2)no1	i	i	i	0.63	i	14*
SMILES	KCNQ1 act	KCNK9 block	KCNQ1 block	Kir21 inh	KCNK3 block	hERG protect
Cc1nc(NCCc2ccc(O)cc2)c2nnn(Cc3ccccc3)c2n1	i	i	i	-2	i	9.1*
CSc1ccc(/C=N/n2c(Cc3ccc(Br)cc3)n[nH]c2=S)cc1	i	i	i	0.01	i	155*
CCOC(=O)C1=NN(c2ccc(F)cc2)C2=NC(C)=C(C(=O)OC)C(c3cccs3)N12 (stereo not drawn)	i	-6.9*	i	1.3	i	-19
CCCn1c(=S)[nH]c2ccccc2c1=O	i	i	i	0.64	i	1
CCOc1ccccc1CNS(=O)(=O)c1cc(-c2cc(C)no2)ccc1OC	i	i	i	-2.8	i	-5
CN(C)c1cc(N/N=C/c2ccc(Cl)cc2)nc(N(C)C)n1	i	i	7*	-0.28	i	-11
NNC(=O)CNc1ccccc1Cl	i	i	i	0.39	i	5.6*
CC1(C#CC[N+]2(C)CCCCC2)CCC2C(O1)c1ccccc1OC2(C)C (stereo not drawn)	i	i	i	1.7	i	-20
O=C(COc1ccc2ccccc2c1Br)Nc1ccncc1	i	i	i	-2.5	i	-4
CCOC(=O)/C=C1/N(C)c2ccccc2C1(C)C	i	i	i	-1.2	i	-10
C/C(=N\NC(=O)c1ccccc1O)c1ccc(Br)s1	i	i	i	2.7	i	5.4*
CCOc1ccccc1NC(=S)NC(=O)c1ccco1	11*	i	i	-0.24	i	1
CSc1ccc(C2NN=C(c3ccccc3)S2)cc1 (stereo not drawn)	i	i	i	-0.19	i	15*
COC(=O)c1c(C)c2c(C)cc3ccccn3c-2c1C(=O)OC	i	i	i	-0.24	i	-6
CC(C)C(=O)Nc1ncc(Cc2ccc(Cl)cc2)s1	i	i	i	-1	i	-9
c1ccc(-c2csc(N3CCCCCC3)n2)cc1	i	i	i	1.4	i	-5
O=C1CC(c2ccccc2)Sc2nc3ccccc3n21 (stereo not drawn)	i	i	i	-2.2	i	42*
COCCN(CCOC)Cc1c(O)ccc2c1O/C(=C\c1ccco1)C2=O	i	i	11*	-9.3	i	-26
COc1cc(C)nc(-c2csc(C)n2)n1	i	i	i	2	i	-4
CCOC(=O)c1c(C)[nH]c(C(=O)N2CCC(C(=O)OCC)CC2)c1C	i	i	i	1.5	i	-6
COc1ccccc1C(CC(=O)Nc1nccs1)c1ccco1 (stereo not drawn)	i	i	i	-0.52	i	-4
CCN(C(=O)COC(=O)c1cc(-c2cccc3ccccc23)nc2ccccc12)C1CCS(=O)(=O)C1 (stereo not drawn)	i	-7.1*	i	-0.15	i	-7
CC(=O)Nc1ccc(C(=O)OCC(=O)Nc2ccccc2F)cc1	i	i	i	0.02	i	-8
